In the library only some 1.1% were active in any assay of this set; here they are far more common.
NR2E3 ag-1 – activates human NR2E3 receptor; Q9Y5X4; inhibition of corepressor binding, % at 3.98 µM; CHO-S Gal4-NCOR/VP16-NR2E3 two-hybrid, luciferase; 360,000 tested, 0.35% active;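 active means inhibition above the mean of all tested compounds plus 3 SD, cut at about 70% in these data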;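 further: 0% = DMSO with NR2E3 transfected cells and 100% = cells lacking NR2E3 construct; higher means lower luciferase signal from less NR2E3 corepressor binding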
DAGLB inhibitor – blocks human DAGLB lipase activity; inhibition, % at 5.17 µM; AID 504411; Q8NCG7; 340,000 tested, 0.059% active; HEK293T DAGLB membrane lysate, EnzChek fluorogenic substrate; in the data active means inhibition above about 34%;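 further: 0% = enzyme with vehicle and 100% = wells lacking enzyme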
Target sequence (Q8NCG7 whole entry, looked up): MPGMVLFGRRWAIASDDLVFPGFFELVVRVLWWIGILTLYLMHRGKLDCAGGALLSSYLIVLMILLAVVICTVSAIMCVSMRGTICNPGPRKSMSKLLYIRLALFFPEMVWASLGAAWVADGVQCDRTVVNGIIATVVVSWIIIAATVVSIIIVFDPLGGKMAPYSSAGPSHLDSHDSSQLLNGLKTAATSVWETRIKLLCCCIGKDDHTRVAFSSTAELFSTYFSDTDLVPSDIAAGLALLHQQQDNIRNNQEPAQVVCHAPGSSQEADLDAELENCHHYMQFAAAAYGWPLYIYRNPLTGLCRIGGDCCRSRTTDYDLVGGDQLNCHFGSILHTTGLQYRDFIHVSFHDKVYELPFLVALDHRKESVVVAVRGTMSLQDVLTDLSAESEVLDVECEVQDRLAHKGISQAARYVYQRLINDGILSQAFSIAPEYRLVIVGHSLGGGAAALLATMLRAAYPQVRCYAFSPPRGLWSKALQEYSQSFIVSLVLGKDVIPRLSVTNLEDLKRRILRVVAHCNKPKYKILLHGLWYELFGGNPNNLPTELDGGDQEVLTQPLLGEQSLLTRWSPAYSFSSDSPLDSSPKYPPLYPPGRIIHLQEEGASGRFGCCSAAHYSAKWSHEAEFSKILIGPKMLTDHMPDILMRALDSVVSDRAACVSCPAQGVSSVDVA
MT1-MMP act inh – inhibitors of human MT1-MMP activation | P50281 | HT1080 RFP-PRO-GFP cells, GFP/RFP ratio fluorescence, overnight; percent of plate control window, DMSO zero | GFP/RFP ratio change, % at 20 µM | 360,000 tested, 0.061% active | AID 651647;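 active means GFP/RFP ratio change of at least 30% with cell ATP level not reduced by more than half and red fluorescence within 50% of control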
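Assay system: HT1080 RFP-PRO-GFP cells | Dosing: 20 µM single dose, 1% DMSO | Incubation: Cells overnight before dosing, compound overnight, 37 °C, 5% CO2 | Evaluation: GFP/RFP fluorescence ratio | Control set: DMSO-only wells and HT1080 RFP-L50D-GFP cell wells as references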
HCV core dimer – HCV core protein dimerization inhibition. inhibition, % at 5 µM. 300,000 tested, 0.33% active. AID 1899. TR-FRET GST/Flag-core106 dimerization, 1536-well;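 active means inhibition above the mean of all tested compounds plus 3 SD, set per screening campaign, cut at about 45% in these data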
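Assay system: Tagged HCV core106 pair (GST and Flag) | Buffer or medium: KF-containing HEPES buffer, pH 7.45, DTT, CHAPS, BSA | Also added: Eu donor and XL665 acceptor anti-tag antibodies | Dosing: One concentration, 5 µM, in 0.5% DMSO | Timing: 4 h at 22.5 °C | Technique: TR-FRET 671 and 617 nm emission | Repeats: Singlicate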
NR2E3 ag-2 – agonists of human nuclear receptor NR2E3; GST-NR2E3/biotin-RetCOR TR-FRET, 1536-well; inhibition of corepressor binding, % at 4.78 µM; 320,000 tested, 0.12% active; AID 2300;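 active means percent inhibition above the cutoff of mean plus 3 SD of all tested compounds, set per screening campaign, cut at about 20% in these data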;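 further: 0% = DMSO wells and 100% = biotin wells as full block of FRET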
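Format: 1536-well format; test system: GST-NR2E3 and biotin-RetCOR proteins; read-out basis: percent inhibition of TR-FRET ratio; timing: 5 h incubation at 4 °C; detection: time-resolved FRET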
Vif imaging – blocks HIV Vif function; HEK293T cells, Vif self-association by quenched fluorescence, imaging, 24 h; inhibition, % at 7.49 µM; 340,000 tested, 0.35% active; AID 602346; in the data active means inhibition above about 50%, passing the limit was not always enough
MT1-MMP act val – blocks activation of human MT1-MMP in validation testing; shares compounds with MT1-MMP act inh; HT1080 RFP-PRO-GFP cells, GFP and RFP fluorescence ratio, overnight; inhibition, % at 20 µM; 200 tested, 10% active; AID 652235;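 active means inhibition of at least 50% in the primary cell screen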
An asterisk follows results filed as active.

Results for C#Cc1ccc(NC(=O)C2(C)CCN2C(=O)Cc2ccc(C(C)(C)C)cc2)cc1 (stereo unspecified) ?
NR2E3 ag-1: 37; MT1-MMP act inh: -2; Vif imaging: -30

How did ClCC1NCC(c2ccccc2Cl)c2c1[nH]c1ccccc21 (stereo unspecified) do in these assays?
NR2E3 ag-1: -11; DAGLB inhibitor: 0; MT1-MMP act inh: 37*; HCV core dimer: -4; NR2E3 ag-2: -2; Vif imaging: -3; MT1-MMP act val: 2

Results for COc1ccc(CCNC(=O)c2ccc(Cl)cc2)cc1 ?
NR2E3 ag-1: -10; DAGLB inhibitor: -5; MT1-MMP act inh: 1; HCV core dimer: 4; NR2E3 ag-2: 0; Vif imaging: -5

Results for CCc1ccc(NC(=O)C2CCCN(S(=O)(=O)c3cccnc3)C2)cc1 (stereo unspecified) ?
NR2E3 ag-1: -28; DAGLB inhibitor: -1; MT1-MMP act inh: 2; HCV core dimer: 1; NR2E3 ag-2: 0; Vif imaging: -5

How did O=C1CSC(=S)N1CC1CCCO1 (stereo unspecified) do in these assays?
NR2E3 ag-1: 16; DAGLB inhibitor: -1; MT1-MMP act inh: 35*; HCV core dimer: 0; NR2E3 ag-2: 4; Vif imaging: -14; MT1-MMP act val: 1

How did COc1ccc2sc(/C=C/c3ccccc3O)[n+](C)c2c1 do in these assays?
NR2E3 ag-1: -3; MT1-MMP act inh: 34*; Vif imaging: 2; MT1-MMP act val: 8

How did Cc1ccc(C(=O)NC(=S)/C=C2\N(C)c3ccccc3C2(C)C)cc1 do in these assays?
NR2E3 ag-1: 14; DAGLB inhibitor: 14; MT1-MMP act inh: 40*; HCV core dimer: -24; NR2E3 ag-2: 4; Vif imaging: -1; MT1-MMP act val: 23

How did CC(=O)/C=C1\N(C)c2ccc(C)cc2C1(C)C do in these assays?
NR2E3 ag-1: -4; DAGLB inhibitor: -4; MT1-MMP act inh: 47*; HCV core dimer: 5; NR2E3 ag-2: 1; Vif imaging: 15; MT1-MMP act val: 27

How did COc1cc(CC(=O)Nc2nc(C)cs2)cc(OC)c1OC do in these assays?
NR2E3 ag-1: 10; DAGLB inhibitor: 1; MT1-MMP act inh: 0; HCV core dimer: -3; NR2E3 ag-2: -1; Vif imaging: -8

What do the screens show for `C#Cc1cccc(NC(=O)c2ccc3c(c2)C(=O)N(Cc2cccnc2)C3=O)c1`?
NR2E3 ag-1: -2; DAGLB inhibitor: 0; MT1-MMP act inh: -3; HCV core dimer: 6; NR2E3 ag-2: 3

Results for O=c1[nH]cnc2sc(-c3ccccc3)cc12 ?
NR2E3 ag-1: -73; DAGLB inhibitor: -2; MT1-MMP act inh: 34*; HCV core dimer: 1; NR2E3 ag-2: 2; Vif imaging: -1; MT1-MMP act val: 1

Results for CN(C)c1ccc(-c2ccnc3c2CC(C)(C(=O)NCCC(F)(F)F)O3)cc1 (stereo unspecified) ?
NR2E3 ag-1: -19; MT1-MMP act inh: 3

What do the screens show for `COC(=O)[C@]12CCCCC=C1N(CCc1ccc(OC)c(OC)c1)C(=O)[C@H](CC(=O)NCCc1ccccc1OC)C2`?
MT1-MMP act inh: 3

What do the screens show for `Cc1c(NC(=S)/C=C2\N(C)c3ccccc3C2(C)C)c(=O)n(-c2ccccc2)n1C`?
NR2E3 ag-1: 9; DAGLB inhibitor: 2; MT1-MMP act inh: 33*; HCV core dimer: 0; NR2E3 ag-2: 5; Vif imaging: 2; MT1-MMP act val: 13

How did COc1ccc(-c2nnc(NC(=O)CSc3ccc(Cl)cc3)s2)cc1OC do in these assays?
NR2E3 ag-1: 7; DAGLB inhibitor: 1; MT1-MMP act inh: 37*; HCV core dimer: -1; NR2E3 ag-2: -4; Vif imaging: -5; MT1-MMP act val: 6

Results for Cc1ccc(NC(=S)NCc2ccc3c(c2)cc(C)n3C)c(C)c1 ?
NR2E3 ag-1: 6; DAGLB inhibitor: 0; MT1-MMP act inh: 33*; HCV core dimer: 19; NR2E3 ag-2: 0; Vif imaging: 12; MT1-MMP act val: 6

Results for CNc1c(C(=O)O)ccc2c1C(=O)c1ccccc1C2=O ?
NR2E3 ag-1: -19; DAGLB inhibitor: 10; MT1-MMP act inh: 34*; HCV core dimer: -75; NR2E3 ag-2: -21; MT1-MMP act val: 26

Results for CN(C)c1ccc(Cc2cc3c(O)ccc(O)c3cc(Cc3ccc(N(C)C)cc3)c2=O)cc1 ?
NR2E3 ag-1: -28; DAGLB inhibitor: 14; MT1-MMP act inh: 33*; Vif imaging: 13; MT1-MMP act val: 23

Results for Cc1cc2ccccc2n1CCNC(=O)C1CC1 ?
NR2E3 ag-1: -8; DAGLB inhibitor: 3; MT1-MMP act inh: 32*; HCV core dimer: -4; NR2E3 ag-2: 3; Vif imaging: -7; MT1-MMP act val: 2

What do the screens show for `C=C(C1=CCN(S(=O)C(C)(C)C)[C@@H]1CCO)c1ccccc1` (stereo partly specified)?
NR2E3 ag-1: -14; DAGLB inhibitor: -3; MT1-MMP act inh: -4; Vif imaging: -2

How did COc1cccc(NC(=O)c2ccc3nc(C)sc3c2)c1 do in these assays?
NR2E3 ag-1: -166; DAGLB inhibitor: -1; MT1-MMP act inh: 3; HCV core dimer: 8; NR2E3 ag-2: 5; Vif imaging: -2

Results for Cc1ccc(O)c(NC(=O)/C=C/C(=O)O)c1 ?
NR2E3 ag-1: -23; DAGLB inhibitor: -2; MT1-MMP act inh: 0; HCV core dimer: 1; NR2E3 ag-2: 0; Vif imaging: -10

Results for N#C/C(=C\c1ccc(O)cc1)C(=O)N1CCCC1 ?
NR2E3 ag-1: 6; DAGLB inhibitor: -2; MT1-MMP act inh: -2; HCV core dimer: -5; NR2E3 ag-2: 0; Vif imaging: 12

What do the screens show for `CCn1cc(CNC(=O)c2cc(COc3ccc(F)cc3F)on2)cn1`?
NR2E3 ag-1: -1; DAGLB inhibitor: 1; MT1-MMP act inh: 2; HCV core dimer: -2; NR2E3 ag-2: -3; Vif imaging: -12

How did O=C(Nc1cc(Cl)ccc1N1CCOCC1)c1ccco1 do in these assays?
NR2E3 ag-1: 5; DAGLB inhibitor: -1; MT1-MMP act inh: -9; Vif imaging: -7
